Reference: ChEMBL document CHEMBL5108071, “Potent and Specific Activators for Mitochondrial Sirtuins Sirt3 and Sirt5” (J Med Chem, 2022)

Tests used:
[1] = biological target: T1, NAD-dependent protein deacylase sirtuin-5, mitochondrial (Homo sapiens, UniProt Q9NXA8); assay: Binding affinity to N-terminal his-tagged human SIRT5 (34 to 302 residues) expressed in Escherichia coli assessed as dissociation constant using CPS1-succK537 peptide as substrate
Summary of the method: (§1)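 MST binding: Sirt5 labelled 2 h at room temperature in the dark with twofold molar excess FITC in PBS pH 7.4, free dye removed; 10 nM labelled protein incubated with ligand plus saturating 0.5 mM peptide or 5 mM NAD+ in PBS, 10% DMSO, 30 min on ice; read at 25 °C.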

[2] = biological target: T1, NAD-dependent protein deacylase sirtuin-5, mitochondrial; assay: Binding affinity to N-terminal his-tagged human SIRT5 (34 to 302 residues) expressed in Escherichia coli assessed as dissociation constant using NAD+ as substrate; summary of the method: as §1

T1 sequence (Q9NXA8 whole entry, the tested form may be a part): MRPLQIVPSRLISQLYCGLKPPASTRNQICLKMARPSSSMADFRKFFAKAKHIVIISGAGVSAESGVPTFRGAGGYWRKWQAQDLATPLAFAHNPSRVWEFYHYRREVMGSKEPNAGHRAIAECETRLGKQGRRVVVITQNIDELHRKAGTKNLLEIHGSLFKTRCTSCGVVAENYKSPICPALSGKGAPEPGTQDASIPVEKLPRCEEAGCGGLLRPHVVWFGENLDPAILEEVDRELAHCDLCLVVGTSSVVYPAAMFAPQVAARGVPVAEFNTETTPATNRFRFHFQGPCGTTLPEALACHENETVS

Kd [1]: 24 µM
Kd [2]: 28 µM
Structure (SMILES): CCOC(=O)C1=CN(C(=O)c2ccccc2)C=C(C(=O)OCC)C1c1ccsc1
